Consider 13 compounds from ChEMBL document CHEMBL1145892, “2-Substitution of adenine nucleotide analogues containing a bicyclo[3.1.0]hexane ring system locked in a northern conformation: enhanced potency as P2Y1 receptor antagonists” (J Med Chem, 2003).

Assay [1] addresses T1, P2Y purinoceptor 1 (Homo sapiens, UniProt P47900). In words: Antagonistic activity against P2Y purinoceptor 1. In kind it is functional. In outline: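 Human P2Y1 stably expressed in 1321N1 astrocytoma cells, labeled 18–24 h at 37 °C with 1.0 µCi [3H]myo-inositol in inositol-free DMEM. Inositol phosphate accumulation was stimulated by 30 nM 2MeSADP over 10 min at 37 °C with 10 mM LiCl. Total [3H]inositol phosphates were measured by anion exchange. IC50 came from a four-parameter logistic fit; ≥3 experiments, duplicate or triplicate.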

In assay [2] the target is T1, P2Y purinoceptor 1. In words: Inhibition of [3H]5 binding to P2Y purinoceptor 1 expressed in Sf9 cells. The method, boiled down:
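Membranes were from Sf9 cells expressing human P2Y1 via recombinant baculovirus. They were incubated 30 min at 4 °C with [3H]5 (~20 nM or 10 nM as stated) across a wide analogue concentration range. Samples were filtered over glass-fiber with ice-cold 10 mM Tris pH 7.5/145 mM NaCl and counted by scintillation. Assays were triplicate, three experiments. Ki = IC50/(1+[L]/Kd), Kd 8 nM.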

SMILES strings stand for the structures.

T1 sequence (P47900 whole entry): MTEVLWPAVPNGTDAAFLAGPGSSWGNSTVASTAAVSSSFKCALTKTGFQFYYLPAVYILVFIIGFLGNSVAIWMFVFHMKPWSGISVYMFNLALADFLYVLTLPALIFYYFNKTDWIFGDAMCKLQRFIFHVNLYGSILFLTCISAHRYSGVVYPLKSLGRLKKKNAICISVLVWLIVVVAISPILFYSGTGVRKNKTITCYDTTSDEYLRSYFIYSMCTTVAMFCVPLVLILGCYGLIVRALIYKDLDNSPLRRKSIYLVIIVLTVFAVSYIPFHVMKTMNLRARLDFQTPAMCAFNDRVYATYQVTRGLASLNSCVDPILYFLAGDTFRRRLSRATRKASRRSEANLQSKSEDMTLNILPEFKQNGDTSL

`CSc1nc(N)c2ncn([C@H]3C[C@H](OP(=O)(O)O)[C@]4(COP(=O)(O)O)C[C@H]34)c2n1` showed a half-inhibitory concentration (IC50) against P2Y purinoceptor 1 [1] of 367 nM. The affinity on P2Y purinoceptor 1 [2], expressed as Ki, was 863 nM.

At P2Y purinoceptor 1 [1], `CNc1ncnc2c1ncn2[C@H]1C[C@H](OP(=O)(O)O)[C@]2(COP(=O)(O)O)C[C@H]12` returned a half-inhibitory concentration (IC50) of 157 nM. This compound also had an inhibitory constant (Ki) at P2Y purinoceptor 1 [2] of 17.6 nM.

For the compound `CNc1nc(F)nc2c1ncn2[C@H]1C[C@H](OP(=O)(O)O)[C@]2(COP(=O)(O)O)C[C@H]12`, the midpoint of inhibition on P2Y purinoceptor 1 [1], the IC50, lay at 356 nM. On P2Y purinoceptor 1 [2], this compound returned a Ki of 45 nM.

At P2Y purinoceptor 1 [1], `CNc1nc(Cl)nc2c1ncn2[C@H]1C[C@H](OP(=O)(O)O)[C@]2(COP(=O)(O)O)C[C@H]12` yielded an IC50 of 52 nM. Moreover, the affinity at P2Y purinoceptor 1 [2], expressed as Ki, was 2.5 nM.

On to `Nc1nc(I)nc2c1ncn2C1CC(OP(=O)(O)O)[C@]2(COP(=O)(O)O)C[C@H]12` (stereo partly specified), for which the IC50 against P2Y purinoceptor 1 [1] is 87 nM. The compound also gave an inhibitory constant (Ki) at P2Y purinoceptor 1 [2] of 12.6 nM.

As for `CNc1nc(C)nc2c1ncn2[C@H]1C[C@H](OP(=O)(O)O)[C@]2(COP(=O)(O)O)C[C@H]12`, the 50% inhibitory concentration (IC50) against P2Y purinoceptor 1 [1] came out at 49 nM. The same compound returned a Ki at P2Y purinoceptor 1 [2] of 3.6 nM.

At P2Y purinoceptor 1 [1], `CCCC/C=C\c1nc(NC)c2ncn([C@H]3C[C@H](OP(=O)(O)O)[C@]4(COP(=O)(O)O)C[C@H]34)c2n1` registered a 50% inhibitory concentration (IC50) of 2400 nM. In addition, the Ki at P2Y purinoceptor 1 [2] stood at 430 nM.

As to `CNc1nc(Br)nc2c1ncn2C1CC(OP(=O)(O)O)[C@]2(COP(=O)(O)O)C[C@H]12` (stereo partly specified), the 50% inhibitory concentration (IC50) against P2Y purinoceptor 1 [1] turned out to be 37 nM. Moreover, the Ki on P2Y purinoceptor 1 [2] came out at 5.1 nM.

Consider `CCCCCCc1nc(NC)c2ncn([C@H]3C[C@H](OP(=O)(O)O)[C@]4(COP(=O)(O)O)C[C@H]34)c2n1`, for which the midpoint of inhibition against P2Y purinoceptor 1 [1], the IC50, lay at 452 nM. This compound showed a Ki on P2Y purinoceptor 1 [2] of 80 nM.

Compound `CNc1nc([Se]C)nc2c1ncn2C1CC(OP(=O)(O)O)[C@]2(COP(=O)(O)O)C[C@H]12` (stereo partly specified) displayed a half-inhibitory concentration (IC50) against P2Y purinoceptor 1 [1] of 377 nM. Besides, at P2Y purinoceptor 1 [2], the Ki was 35 nM.

In turn, `CNc1nc(I)nc2c1ncn2[C@H]1C[C@H](OP(=O)(O)O)[C@]2(COP(=O)(O)O)C[C@H]12` returned an IC50 at P2Y purinoceptor 1 [1] of 8.4 nM. Also, the Ki at P2Y purinoceptor 1 [2] worked out at 0.78 nM.

With `CNc1nc(SC)nc2c1ncn2[C@H]1C[C@H](OP(=O)(O)O)[C@]2(COP(=O)(O)O)C[C@H]12`, the half-maximal inhibitory concentration (IC50) against P2Y purinoceptor 1 [1] worked out at 221 nM. On P2Y purinoceptor 1 [2], this compound came in with an inhibition constant Ki of 91 nM.

`CCCC/C=C/c1nc(NC)c2ncn([C@H]3C[C@H](OP(=O)(O)O)[C@]4(COP(=O)(O)O)C[C@H]34)c2n1`: the IC50 at P2Y purinoceptor 1 [1] was found to be 1870 nM. Further, on P2Y purinoceptor 1 [2], the affinity corresponds to a Ki of 330 nM.
